Published values pooled from the literature.
Protocols differ between the studies behind these lines.
Target: 3-phosphoinositide-dependent protein kinase 1 (PDPK1, Homo sapiens, UniProt O15530)
One construct used (O15530 1-556): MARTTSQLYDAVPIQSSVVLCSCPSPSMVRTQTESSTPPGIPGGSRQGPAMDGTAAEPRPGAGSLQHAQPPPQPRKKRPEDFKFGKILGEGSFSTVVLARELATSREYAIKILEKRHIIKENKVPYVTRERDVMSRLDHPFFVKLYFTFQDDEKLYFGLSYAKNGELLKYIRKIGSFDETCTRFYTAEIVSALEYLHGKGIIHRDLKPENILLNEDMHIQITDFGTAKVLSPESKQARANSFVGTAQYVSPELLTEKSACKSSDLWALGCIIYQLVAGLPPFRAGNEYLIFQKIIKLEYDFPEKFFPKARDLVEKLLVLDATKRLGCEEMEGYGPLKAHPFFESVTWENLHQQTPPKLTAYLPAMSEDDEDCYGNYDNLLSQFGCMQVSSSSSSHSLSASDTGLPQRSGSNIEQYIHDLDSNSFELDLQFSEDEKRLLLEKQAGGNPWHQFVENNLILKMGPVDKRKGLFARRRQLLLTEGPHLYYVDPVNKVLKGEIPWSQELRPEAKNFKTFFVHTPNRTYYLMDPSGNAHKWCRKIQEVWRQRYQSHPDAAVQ

SMILES	assay	conditions	quantity	result
O=C(O)[C@@H]1[C@@H](Cn2nnc3ccccc3c2=O)CC[C@H]1C(=O)c1ccc(OCCC2CCOCC2)cc1	cell-free assay, competition with immobilised ligand	1 µM	remaining binding	80%
CCN(CC)CCNC(=O)c1c(C)[nH]c(/C=C2\C(=O)Nc3ccc(F)cc32)c1C	cell-free assay	0.5 µM	remaining signal	81.6%
c1ccc(N2CCN(Cc3nc4ccccc4[nH]3)CC2)nc1	binding, competition with immobilised ligand	1 µM	remaining binding	89%
Cn1c(=O)n(-c2ccc(C(C)(C)C#N)cc2)c2c3cc(-c4cnc5ccccc5c4)ccc3ncc21	enzyme activity, inhibitor	10 µM	remaining activity	98%
CC(C)(C)C(=O)c1sc(NC2CCCCC2)nc1N	enzyme activity, inhibitor	10 µM	remaining activity	108%
CC(C)(C)c1nc(-c2cccc(NS(=O)(=O)c3c(F)cccc3F)c2F)c(-c2ccnc(N)n2)s1	enzyme activity, inhibitor, radiometric	1 µM	remaining activity	94%
O=C(Nc1cnn(-c2csc(C(=O)NC3COC3)c2)c1)Nc1c(F)cccc1Cl	enzyme activity, inhibitor	5 µM	remaining activity	99.6%
C#Cc1cccc(Nc2ncnc3cc(OCCOC)c(OCCOC)cc23)c1	cell-free assay	0.5 µM	remaining signal	83.8%
CCN(CC)c1ccc(C2=NNC(=O)CC2C)cc1[N+](=O)[O-] (centres unmarked)	enzyme activity, inhibitor	10 µM	remaining activity	116%
O=C(Nc1cnn(-c2csc(C(=O)NC3COC3)c2)c1)Nc1ccccc1Cl	enzyme activity, inhibitor	5 µM	remaining activity	101%
C[S+]([O-])c1ccc(-c2nc(-c3ccncc3)c(-c3ccc(F)cc3)[nH]2)cc1 (centres unmarked)	cell-free assay	0.5 µM	remaining signal	96.3%
Cc1cnc(NC2CCOCC2)nc1-n1cnc(C(=O)NC(CN)c2cc(F)cc(Cl)c2)c1 (centres unmarked)	enzyme activity, inhibitor, radiometric	1 µM	remaining activity	84%
COc1cccc(CNC(=O)c2nc3scc(COCc4ccc(C(=O)O)cc4)c3c(=O)[nH]2)c1	cell-free assay, competition with immobilised ligand	1 µM	remaining binding	87.8%
COc1cc(Cl)c(C(=O)N[C@@H](CN[C@H]2CC[C@@H](N)CC2)Cc2ccc(C#N)cc2)cc1-c1ccc(CN[C@H](C)c2ccc(C)cc2)o1	enzyme activity, inhibitor	1 µM	remaining activity	73%
O=C(N[C@H]1CCCCC/C=C\C2C[C@@]2(C(=O)O)NC(=O)[C@@H]2C[C@@H](Oc3ccncc3)CN2C1=O)OC1CCCC1 (some centres unmarked)	binding, competition with immobilised ligand	1 µM	remaining binding	92%
Nc1nc(Nc2ccccc2)sc1C(=O)c1c(F)cccc1F	enzyme activity, inhibitor	10 µM	remaining activity	65%
COc1cc(Nc2cnc(C#N)c(O[C@H](C)CN(C)C)n2)ncc1-c1cnn(C)c1	enzyme activity, inhibitor, radiometric	1 µM	remaining activity	76%
O=C(O)c1cc(-c2ccc(C3CCNCC3)cc2)c2ccc(-c3ccc(C(F)(F)F)cc3)cc2c1	cell-free assay, competition with immobilised ligand	1 µM	remaining binding	100%
CN(C)C1CCN(CC#Cc2nn(C3CCCC3)c3nc(NCc4ccccc4)ncc23)C1 (centres unmarked)	enzyme activity, inhibitor, FRET	1 µM	inhibition	4%
O=C1Nc2ccc(Cl)cc2C1=Cc1cc(Cl)c(O)c(Cl)c1	cell-free assay	0.5 µM	remaining signal	103%
CC(C)CC(=O)N1CCc2nc(-c3ccc(Br)cc3)nc(N(C)Cc3ccccc3)c2C1	cell-free assay, competition with immobilised ligand	0.1 µM	remaining binding	100%
CNC(=O)c1cc(Oc2ccc(NC(=O)Nc3ccc(Cl)c(C(F)(F)F)c3)cc2)ccn1	cell-free assay, competition with immobilised ligand	0.1 µM	remaining binding	100%
CCCCN(CCCC)C(=O)CN1C[C@H](c2cc(OC)c3c(c2)OCO3)[C@@H](C(=O)O)[C@@H]1CC(C)(C)CCC	cell-free assay, competition with immobilised ligand	1 µM	remaining binding	100%
O=C1NC(=O)c2cc(Nc3ccc(F)cc3)c(Nc3ccc(F)cc3)cc21	cell-free assay	0.5 µM	remaining signal	102%
Cc1nc(N2CC[C@@H](O)C2)ncc1-c1cc(C(F)(F)F)cc2[nH]ncc12	binding, competition with immobilised ligand	1 µM	remaining binding	100%
FC(F)c1nc2ccccc2n1-c1nc(N2CCOCC2)nc(N2CCOCC2)n1	enzyme activity, inhibitor	10 µM	remaining activity	92%
